For one series, the system named is Bacillus subtilis. The series can be described thus: Antibacterial activity against Bacillus subtilis by microdilution assay. The format is functional. In outline:
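Broth microdilution against B. subtilis, samples serially twofold diluted from a 1024 µg/mL start, two replicates per concentration. MIC recorded. Cefotaxim served as positive control. Afterwards, bacteria treated at the MIC were replated on drug-free HNB agar to tell bacteriostatic from bactericidal action.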
(Broth dilution looks for growth in wells or tubes with falling amounts of substance.)

Another series concerns Pseudomonas fluorescens. The series can be described thus: Antibacterial activity against Pseudomonas fluorescens at 1024 ug/ml. The format is functional, organism-based. Summed up:
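Broth microdilution against P. fluorescens, samples serially twofold diluted from a top concentration of 1024 µg/mL, two replicates per concentration. Cefotaxim served as positive control.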

Another series relates to 5637. The experiment in a line: Cytotoxicity against human 5637 cells. The format is functional. The settings on record: read-out: LC50 (the source's name).
Series [1] can be described thus: Toxicity against Oreochromis mossambicus assessed as mortality at 50 ug/ml. The format is organism-based. The settings on record: in vivo, read-out: Activity. Summed up:
(§1)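 Tilapia (Oreochromis mossambicus) exposed to the compound in water at 50 or 75 µg/mL. Read-out is percent fish mortality.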

The test system of a further series is Caenorhabditis elegans. The series can be described thus: Nematicidal activity against Caenorhabditis elegans at 100 ug/ml. The format is functional, organism-based. Summed up: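 Caenorhabditis elegans exposed to compound at 50 and 100 µg/mL (n = 60, two replicates per concentration). Scored by increase in worm number and worm movement, graded on a + scale. Pyrantel embonate at 50 µg/mL served as positive control.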

Series [2] in a line: Toxicity against Oreochromis mossambicus assessed as mortality at 75 ug/ml. The format is organism-based. The settings on record: in vivo, read-out: Activity. In outline: as §1
A further series deals with Biomphalaria glabrata. The experiment in a line: Molluscicidal activity against Biomphalaria glabrata. The format is functional.

In brackets after ≈: the same amount, converted by molar mass. Activity calls are given as the source filed them. No cut-off for these calls is given here.

`[H][C@@]12COC(=O)c3cc(O)c(O)c(O)c3Oc3c(O)cc4c(=O)oc5c(O)c(O)c(c6c(=O)oc3c4c56)-c3c(cc(O)c(O)c3O)C(=O)O[C@@]1([H])[C@H](O)[C@@H](O)C(O)O2` (stereo partly drawn) had a minimum inhibitory concentration (MIC) in the series on Bacillus subtilis of 8 mg/L (≈ 10.2 µM).
Regarding `O=C1O[C@H]2[C@H](O)[C@@H](CO)OC(O)[C@@H]2OC(=O)c2cc(O)c(O)c(O)c2-c2c1cc(O)c(O)c2O` (stereo partly drawn), the outcome in the series on Bacillus subtilis and in the series with Pseudomonas fluorescens was inactive. For the same molecule, in the series with 5637, the CC50 was 84.7 µM.
For `O=C(O[C@H]1C(O)O[C@@H]2COC(=O)c3cc(O)c(O)c(O)c3-c3c(O)c(O)c4oc(=O)c5c(c(O)c(O)c6oc(=O)c3c4c65)-c3c(cc(O)c(O)c3O)C(=O)O[C@H]2[C@@H]1O)c1cc(O)c(O)c(O)c1` (stereo partly drawn), the lowest concentration to inhibit growth with Bacillus subtilis (MIC) was 8 mg/L (≈ 8.56 µM). In addition, the outcome in the series on Pseudomonas fluorescens was inactive.
As to `O=C1OC[C@H]2OC(O)[C@H](O)[C@@H](O)[C@@H]2OC(=O)c2cc(O)c(O)c(O)c2-c2c(O)c(O)c3oc(=O)c4cc(O)c(c5oc(=O)c2c3c54)Oc2c1cc(O)c(O)c2O` (stereo partly drawn), the outcome in the series with Pseudomonas fluorescens was inactive.
In turn, `CO/N=C(\C(=O)N[C@@H]1C(=O)N2C(C(=O)O)=C(COC(C)=O)CS[C@H]12)c1csc(N)n1` [CEFOTAXIME] returned an MIC against Bacillus subtilis of 2 mg/L (≈ 4.39 µM).
Turning to `[H][C@@]12OC(=O)c3cc(O)c(O)c(O)c3-c3c(O)c(O)c4oc(=O)c5cc(O)c(c6oc(=O)c3c4c65)Oc3c(cc(O)c(O)c3O)C(=O)OC[C@@]1([H])OC(O)[C@]1([H])OC(=O)c3cc(O)c(O)c(O)c3-c3c(cc(O)c(O)c3O)C(=O)O[C@@]21[H]` (stereo partly drawn) [ISOTERCHEBULIN], the mortality at 50 ug/ml in series [1] was determined as 10%. Also, the minimum inhibitory concentration (MIC) in the series with Bacillus subtilis was determined as 8 mg/L (≈ 7.38 µM). The outcome in the series on Pseudomonas fluorescens was inactive. For the same molecule, the result in the series on Caenorhabditis elegans was Active. Further, the mortality at 75 ug/ml in series [2] is 10%. The molecule also displayed an LC100 in the series with Biomphalaria glabrata of 60 µg/mL.
`O=C1O[C@H]([C@@H]2OC(=O)c3cc(O)c(O)c(O)c3-c3c(O)c(O)c4oc(=O)c5c(c(O)c(O)c6oc(=O)c3c4c65)-c3c(cc(O)c(O)c3O)C(=O)OC[C@H]2O)[C@@H]2OC(=O)c3c(c(O)c(O)c(O)c3[C@H]2O)-c2c1cc(O)c(O)c2O` [PUNICACORTEIN C] returned an MIC in the series on Bacillus subtilis of 16 mg/L (≈ 14.8 µM). Besides, in the series on Pseudomonas fluorescens, the result was inactive. Also, the CC50 in the series on 5637 worked out at 41.4 µM.
Molecule `O=C1O[C@@H]2[C@@H](OC(=O)c3cc(O)c(O)c(O)c3-c3c1cc(O)c(O)c3O)[C@H](O)O[C@@H]1COC(=O)c3cc(O)c(O)c(O)c3-c3c(O)c(O)c4oc(=O)c5c(c(O)c(O)c6oc(=O)c3c4c65)-c3c(cc(O)c(O)c3O)C(=O)O[C@@H]21` [PUNICALAGIN] had a minimum inhibitory concentration (MIC) in the series with Bacillus subtilis of 32 mg/L (≈ 29.5 µM). The outcome in the series with Pseudomonas fluorescens was inactive.
`O=C(OC[C@H]1OC(O)[C@@H]2OC(=O)c3cc(O)c(O)c(O)c3-c3c(cc(O)c(O)c3O)C(=O)O[C@H]2[C@@H]1OC(=O)c1cc(O)c(O)c(O)c1-c1c(O)c(O)c2oc(=O)c3cc(O)c(O)c4oc(=O)c1c2c43)c1cc(O)c(O)c(O)c1` (stereo partly drawn) [TERFLAVIN A] displayed an MIC in the series on Bacillus subtilis of 64 mg/L (≈ 58.9 µM). In addition, the result with Pseudomonas fluorescens was inactive.
On to `O=C(OC[C@H]1OC(O)[C@H](O)[C@@H](O)[C@@H]1OC(=O)c1cc(O)c(O)c(O)c1-c1c(O)c(O)c2oc(=O)c3cc(O)c(O)c4oc(=O)c1c2c43)c1cc(O)c(O)c(O)c1` (stereo partly drawn) [TERFLAVIN B], for which it took 64 mg/L (≈ 81.6 µM) to inhibit growth against Bacillus subtilis (MIC). For the same molecule, the result with Pseudomonas fluorescens was inactive.

As a reminder, the MIC is the least concentration at which growth counts as inhibited.

The values are drawn from ChEMBL document CHEMBL1150564, “Isoterchebulin and 4,6-O-isoterchebuloyl-D-glucose, novel hydrolyzable tannins from Terminalia macroptera” (J Nat Prod, 2001).
